Blank lines part the entries; values can stand above or below the molecule they belong to.
Experiments:
Cathepsin G = target: T1, Cathepsin G (Homo sapiens, UniProt P08311); assay: Inhibition of cathepsin G at pH 7.5 in HEPES buffer containing 200 mM NaCl with substrate Suc-Ala-Ala-Pro-Phe-pNA.
T1 sequence (P08311 whole entry): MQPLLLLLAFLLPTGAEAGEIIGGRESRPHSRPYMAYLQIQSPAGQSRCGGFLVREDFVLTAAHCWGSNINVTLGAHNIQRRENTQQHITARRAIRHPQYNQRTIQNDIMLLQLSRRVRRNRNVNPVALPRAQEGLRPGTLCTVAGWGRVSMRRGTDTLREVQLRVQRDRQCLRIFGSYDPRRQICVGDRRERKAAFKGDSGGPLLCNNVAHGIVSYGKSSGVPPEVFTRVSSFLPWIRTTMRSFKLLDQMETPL
In short: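 Wells pre-equilibrated at 37 °C >10 min before enzyme start. A405 followed 15 min. Eight concentrations over a 200-fold span. Ki from competitive fit of vi/vc versus [I].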

Neutrophil elastase [1] = target: T2, Neutrophil elastase (Homo sapiens, UniProt P08246); assay: Inhibitory activity against human leukocyte elastase
T2 sequence (P08246 whole entry): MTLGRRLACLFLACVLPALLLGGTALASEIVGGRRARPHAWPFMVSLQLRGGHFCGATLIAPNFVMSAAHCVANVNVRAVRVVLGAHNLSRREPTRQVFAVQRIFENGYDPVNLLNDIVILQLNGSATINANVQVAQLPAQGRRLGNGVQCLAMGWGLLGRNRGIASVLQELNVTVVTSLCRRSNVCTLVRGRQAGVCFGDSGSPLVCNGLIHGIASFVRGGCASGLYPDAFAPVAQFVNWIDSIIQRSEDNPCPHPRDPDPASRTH

Prothrombin = Prothrombin (Homo sapiens, UniProt P00734); assay: Inhibition of thrombin at pH 7.5 in HEPES buffer containing 200 mM NaCl with substrate Bz-Phe-Val-Arg-pNA.
In short: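 Reaction started with enzyme after >10 min equilibration. A405 rise recorded 15 min. Eight compound levels over a 200-fold range. Ki from competitive-model fit of vi/vc.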

Neutrophil elastase [2] = target: T2, Neutrophil elastase; assay: Binding Affinity to inhibit HLE
In short: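 Purified human leukocyte elastase (3 nM final) with 10 µM […] (below Km 200 µM) in 50 mM HEPES, 200 mM NaCl, pH 7.5, 0.3% DMSO. Inhibitor and substrate pre-equilibrated at 37 °C for >10 min, then enzyme added. A405 read for 15 min. Eight inhibitor levels spanning a 200-fold range. Ki from fit of vi/vc to the competitive-inhibition equation.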

[3] = target: T3, Neutrophil elastase (Homo sapiens) (UniProt P08246); conditions: 0.2 uM
T3 sequence (whole entry): T2 sequence (P08246 whole entry)

[4] = target: T3, Neutrophil elastase (Homo sapiens); conditions: 0.5 uM
[5] = target: T3, Neutrophil elastase (Homo sapiens); conditions: 1 uM
[6] = substrate: O=C(O)COc1cc(Cc2cc(OCc3ccccc3)c(Cc3cc(OCc4ccccc4)c(Cc4cc(OCc5ccccc5)c(Cc5cc(OCc6ccccc6)c(Cc6cc(O)ccc6OCC(=O)O)cc5OCC(=O)O)cc4OCC(=O)O)cc3OCC(=O)O)cc2OCC(=O)O)c(OCc2ccccc2)cc1CO; conditions: 0.5 uM
[7] = substrate: O=C(O)COc1cc(Cc2cc(OCc3ccccc3)c(Cc3cc(OCc4ccccc4)c(Cc4cc(OCc5ccccc5)c(Cc5cc(OCc6ccccc6)c(Cc6cc(O)ccc6OCC(=O)O)cc5OCC(=O)O)cc4OCC(=O)O)cc3OCC(=O)O)cc2OCC(=O)O)c(OCc2ccccc2)cc1CO; conditions: 1 uM
[8] = substrate: O=C(O)COc1cc(Cc2cc(OCc3ccccc3)c(Cc3cc(OCc4ccccc4)c(Cc4cc(OCc5ccccc5)c(Cc5cc(OCc6ccccc6)c(Cc6cc(O)ccc6OCC(=O)O)cc5OCC(=O)O)cc4OCC(=O)O)cc3OCC(=O)O)cc2OCC(=O)O)c(OCc2ccccc2)cc1CO; conditions: 0.2 uM

Molecule: CC(C)(C)c1cc2c(OCC(=O)O)c(c1)Cc1cc(C(C)(C)C)cc(c1OCC(=O)O)Cc1cc(C(C)(C)C)cc(c1OCC(=O)O)Cc1cc(C(C)(C)C)cc(c1OCC(=O)O)Cc1cc(C(C)(C)C)cc(c1OCC(=O)O)Cc1cc(C(C)(C)C)cc(c1OCC(=O)O)Cc1cc(C(C)(C)C)cc(c1OCC(=O)O)Cc1cc(C(C)(C)C)cc(c1OCC(=O)O)C2
Ki (Neutrophil elastase [1]): 1300 nM

Molecule: COCCOCOc1cc(Cc2cc(OC)c(Cc3cc(OC)c(Cc4cc(OC)c(Cc5cc(OC)c(Cc6cc(OC)ccc6OCC(=O)O)cc5OCOCCOC)cc4OCC(=O)O)cc3OCOCCOC)cc2OCC(=O)O)c(OC)cc1C
Ki (Cathepsin G): > 15000 nM | Ki (Neutrophil elastase [1]): 1000 nM | Ki (Prothrombin): 240 nM

Molecule: O=C(O)COc1cc(Cc2cc(OCc3ccccc3)c(Cc3cc(OCc4ccccc4)c(Cc4cc(O)ccc4OCC(=O)O)cc3OCC(=O)O)cc2OCC(=O)O)c(OCc2ccccc2)cc1CO
Ki (Cathepsin G): > 15000 nM | Ki (Neutrophil elastase [1]): 8300 nM | Ki (Prothrombin): > 15000 nM

Molecule: COc1ccc(OCC(=O)O)c(Cc2cc(O)c(Cc3cc(OCC(=O)O)c(Cc4cc(O)c(Cc5cc(OCC(=O)O)c(Cc6cc(O)c(C)cc6OC)cc5OC)cc4OC)cc3OC)cc2OC)c1
Ki (Cathepsin G): > 15000 nM | Ki (Neutrophil elastase [1]): 1300 nM | Ki (Prothrombin): > 15000 nM

B1: Neutrophil elastase (Homo sapiens), P08246 (protein)
chain: T2 sequence (P08246 whole entry)
Km [6]: 1.1 µM | Km [7]: 2.3 µM | Km [8]: 0.77 µM

Continued, values first:

Ki (Cathepsin G): 1500 nM | Ki (Neutrophil elastase [1]): 200 nM | Ki (Prothrombin): > 15000 nM
Molecule: COc1cc(CO)c(OCc2ccccc2)cc1Cc1cc(OC)c(Cc2cc(OC)c(Cc3cc(OC)c(Cc4cc(OC)c(Cc5cc(O)ccc5OCC(=O)O)cc4OCc4ccccc4)cc3OCC(=O)O)cc2OCc2ccccc2)cc1OCC(=O)O

Ki (Cathepsin G): > 15000 nM | Ki (Neutrophil elastase [1]): 100 nM | Ki (Prothrombin): 1700 nM
Molecule: COc1ccc(OCC(=O)O)c(Cc2cc(OCCCc3ccccc3)c(Cc3cc(OCC(=O)O)c(Cc4cc(OCCCc5ccccc5)c(Cc5cc(OCC(=O)O)c(Cc6cc(OCCCc7ccccc7)c(C)cc6OC)cc5OC)cc4OC)cc3OC)cc2OC)c1

Ki (Cathepsin G): > 15000 nM | Ki (Neutrophil elastase [1]): 130 nM | Ki (Prothrombin): 750 nM
Molecule: O=C(O)COc1cc(Cc2cc(OCc3ccccc3)c(Cc3cc(OCc4ccccc4)c(Cc4cc(OCc5ccccc5)c(Cc5cc(O)ccc5OCC(=O)O)cc4OCC(=O)O)cc3OCC(=O)O)cc2OCC(=O)O)c(OCc2ccccc2)cc1CO

Ki (Cathepsin G): > 15000 nM | Ki (Neutrophil elastase [1]): 120 nM | Ki (Neutrophil elastase [2]): 190 nM | Ki (Prothrombin): > 15000 nM | Vm [3]: 0.2 µM | Vm [4]: 0.2 µM | Vm [5]: 0.2 µM
Molecule: O=C(O)COc1cc(Cc2cc(OCc3ccccc3)c(Cc3cc(OCc4ccccc4)c(Cc4cc(OCc5ccccc5)c(Cc5cc(OCc6ccccc6)c(Cc6cc(O)ccc6OCC(=O)O)cc5OCC(=O)O)cc4OCC(=O)O)cc3OCC(=O)O)cc2OCC(=O)O)c(OCc2ccccc2)cc1CO

Ki (Cathepsin G): > 15000 nM | Ki (Neutrophil elastase [1]): 20 nM | Ki (Prothrombin): > 15000 nM
Molecule: COc1ccc(OCC(=O)O)c(Cc2cc(OCC3CCCCC3)c(Cc3cc(OCC(=O)O)c(Cc4cc(OCC5CCCCC5)c(Cc5cc(OCC(=O)O)c(Cc6cc(OCC7CCCCC7)c(C)cc6OC)cc5OC)cc4OC)cc3OC)cc2OC)c1

Ki (Cathepsin G): > 15000 nM | Ki (Neutrophil elastase [1]): 17 nM | Ki (Prothrombin): 1400 nM
Molecule: COc1ccc(OCC(=O)O)c(Cc2cc(OCCCCCc3ccccc3)c(Cc3cc(OCC(=O)O)c(Cc4cc(OCCCCCc5ccccc5)c(Cc5cc(OCC(=O)O)c(Cc6cc(OCCCCCc7ccccc7)c(C)cc6OC)cc5OC)cc4OC)cc3OC)cc2OC)c1

Source: ChEMBL document CHEMBL1130189, “Anionic- and lipophilic-mediated surface binding inhibitors of human leukocyte elastase” (J Med Chem, 1997)
